Legend:
Staphylococcus aureus [1] = experiment: Antimicrobial activity against methicillin-sensitive Staphylococcus aureus ATCC 29213 assessed as reduction in microbial growth after 24 hrs by microdilution method; format: functional
Method in brief: (§1)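 Bacterial MICs by CLSI M7 broth microdilution on ATCC strains. Concentrations ran from 256 to 0.5 µg/mL, with 24 h incubation at 35 °C. MIC is the lowest concentration with no visible growth. Duplicate assays.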

Trichophyton rubrum = experiment: Antifungal activity against Trichophyton rubrum SNB-TR1 assessed as reduction in microbial growth after 5 days by microdilution method; format: functional; details: SNB-TR1, 120 h, time 5 day
Method in brief: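 CLSI M38 broth microdilution on a clinical dermatophyte isolate. Serial dilutions from 256 to 0.5 µg/mL, incubated at 35 °C and read after 5 days. MIC is the lowest concentration preventing visible growth. Run in duplicate.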

Candida albicans [2] = experiment: Antifungal activity against Candida albicans ATCC 10231 assessed as reduction in microbial growth after 48 h by microdilution method; details: ATCC 10231, 48 h
Staphylococcus aureus [3] = experiment: Antimicrobial activity against methicillin-resistant Staphylococcus aureus ATCC 33591 assessed as reduction in microbial growth after 24 hrs by microdilution method; format: functional
Method in brief: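 Broth microdilution per CLSI M7; test range 256 to 0.5 µg/mL; plates incubated at 35 °C and read at 24 h for bacteria; MIC taken as lowest concentration preventing visible growth in the wells; run in duplicate.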

Escherichia coli = experiment: Antimicrobial activity against Escherichia coli ATCC 25922 assessed as reduction in microbial growth after 24 hrs by microdilution method; format: functional; method in brief: as §1
MRC5 = experiment: Cytotoxicity against human MRC5 cells assessed as reduction in cell viability after 72 hrs by CellTiter Glo assay; format: cell-based; details: MRC5, 72 h
Method in brief: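 Lung fibroblasts from ATCC, grown in DMEM with 10% FCS and 1% glutamine at 37 °C under 5% CO2, were seeded at 3 × 10^3 cells/well. After 24 h they were dosed at 10 final concentrations by serial dilution in medium, with vehicle controls. After 72 h, viability was read by CellTiter Glo luminescence (15 min). Triplicate runs; IC50 from four- or five-parameter logistic fits.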

Candida albicans [4] = experiment: Antifungal activity against Candida albicans ATCC 10231 assessed as reduction in microbial growth after 5 days by microdilution method; format: functional; details: ATCC 10231, 120 h, time 5 day

Compound | MIC (Staphylococcus aureus [1]) | MIC (Trichophyton rubrum) | MIC (Candida albicans [2]) | MIC (Staphylococcus aureus [3]) | MIC (Escherichia coli) | IC50 (MRC5) | MIC (Candida albicans [4])
C/C=C/[C@@H]1C=C[C@@H]2C[C@H](CO)CC[C@H]2[C@]1(C)/C(O)=C1\C(=O)N[C@@H]([C@@H](C)O)C1=O | > 256 µg/mL | > 256 µg/mL | > 256 µg/mL | > 256 µg/mL | > 256 µg/mL |  | 
C/C=C/[C@@H]1C=C[C@@H]2C[C@H](C)CC[C@H]2[C@]1(C)/C(O)=C1\C(=O)N[C@@H]([C@@H](C)O)C1=O | 8 µg/mL | 64 µg/mL | 128 µg/mL | 16 µg/mL | > 256 µg/mL | 50.3 µM | 
C/C=C/[C@@H]1C=C[C@@H]2C[C@H](CO)CC[C@H]2[C@]1(C)/C(O)=C1\C(=O)N[C@@H]([C@H](C)O)C1=O | > 256 µg/mL | > 256 µg/mL | > 256 µg/mL | > 256 µg/mL | 256 µg/mL |  | 
Cc1onc(-c2ccccc2)c1C(=O)N[C@@H]1C(=O)N2[C@@H]1SC(C)(C)[C@@H]2C(=O)O [OXACILLIN] | 0.25 µg/mL |  |  |  |  |  | 
OC(Cn1cncn1)(Cn1cncn1)c1ccc(F)cc1F [FLUCONAZOLE] |  | 4 µg/mL |  |  |  |  | 1 µg/mL
C/C=C1\NC(=O)C(C(=O)[C@@]2(C)[C@@H]3CC[C@@H](C)C[C@H]3C=C[C@H]2/C=C/C)=C1O | 2 µg/mL | 32 µg/mL | 32 µg/mL | 1 µg/mL | > 256 µg/mL | 24.2 µM | 
C/C=C/[C@@H]1C=C[C@@H]2C[C@H](C)CC[C@H]2[C@]1(C)/C(O)=C1\C(=O)N[C@@H]([C@H](C)O)C1=O | 2 µg/mL | 32 µg/mL | 16 µg/mL | 2 µg/mL | > 256 µg/mL | 40 µM | 
GENTAMICIN |  |  |  |  | 8 µg/mL |  | 
C/C=C1\NC(=O)C(C(=O)[C@@]2(C)[C@@H]3CC[C@@H](CO)C[C@H]3C=C[C@H]2/C=C/C)=C1O | 64 µg/mL | > 256 µg/mL | > 256 µg/mL | 128 µg/mL | > 256 µg/mL | 106 µM | 

Source: ChEMBL document CHEMBL4699552, “Paecilosetin Derivatives as Potent Antimicrobial Agents from Isaria farinosa” (J Nat Prod, 2020)
